Measured values taken from PMC5955861 (Oncogene, 2018).
Like-named read-outs stand apart in the source and are kept apart here.

Tests used:
MOLM-13 = assay: alamarBlue cell proliferation assay; assay type: cell-based; details: Homo sapiens
Procedure, shortened: (§1)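 Leukemia, lymphoma and myeloma lines (from ATCC or DSMZ, grown per supplier instructions, STR-authenticated; GFP-labelled sublines where stated) were incubated with test compound in 96-well flat-bottom plates. Viability was read by alamarBlue conversion, and EC50 was taken from the concentration-response.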

MUTZ-3 = assay: alamarBlue cell proliferation assay; assay type: cell-based
Procedure, shortened: as §1

MV-4-11B = assay: alamarBlue cell proliferation assay; assay type: cell-based, human; details: Homo sapiens
Procedure, shortened: (§2)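 Cell lines from ATCC or DSMZ were cultured per supplier's instructions and STR-authenticated. MV-4-11B is a clone of MV-4-11 carrying heterozygous TP53 c.742C>T (p.R248W). Cells were exposed to test compound in 96-well format, and viability was read after incubation with alamarBlue.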

MV-4-11B GFP = assay: alamarBlue cell proliferation assay; assay type: cell-based
Procedure, shortened: as §1

OCI-AML3 = assay: alamarBlue cell proliferation assay; assay type: cell-based; details: Homo sapiens, OCI-AML-3
Procedure, shortened: as §1

SKM-1 = assay: alamarBlue cell proliferation assay; assay type: cell-based; details: Homo sapiens
Procedure, shortened: as §1

THP-1 GFP = assay: alamarBlue cell proliferation assay; assay type: cell-based; details: Homo sapiens
Procedure, shortened: as §2

J.RT3-T3.5 = assay: alamarBlue cell proliferation assay; assay type: cell-based; details: Homo sapiens
Procedure, shortened: as §1

MOLT-3 = assay: alamarBlue cell proliferation assay; assay type: cell-based; details: Homo sapiens
Procedure, shortened: as §1

MOLT-4 = assay: alamarBlue cell proliferation assay; assay type: cell-based; details: Homo sapiens
Procedure, shortened: as §1

MOLP-8 = assay: alamarBlue cell proliferation assay; assay type: cell-based; details: Homo sapiens
Procedure, shortened: as §1

HBL-1 = assay: alamarBlue cell proliferation assay; assay type: cell-based; details: HBL1
Procedure, shortened: as §1

OCI-Ly3 = assay: alamarBlue cell proliferation assay; assay type: cell-based; details: Homo sapiens
Procedure, shortened: as §1

TMD8 = assay: alamarBlue cell proliferation assay; assay type: cell-based; details: Homo sapiens
Procedure, shortened: as §2

OCI-Ly7 = assay: alamarBlue cell proliferation assay; assay type: cell-based; details: Homo sapiens
Procedure, shortened: as §1

OCI-Ly19 = assay: alamarBlue cell proliferation assay; assay type: cell-based; details: Homo sapiens
Procedure, shortened: as §1

RC-K8 = assay: alamarBlue cell proliferation assay; assay type: cell-based; details: Homo sapiens, RCK8
Procedure, shortened: as §1

SU-DHL6 = assay: alamarBlue cell proliferation assay; assay type: cell-based; details: Homo sapiens, SU-DHL-6
Procedure, shortened: as §2

JEKO-1 = assay: alamarBlue cell proliferation assay; assay type: cell-based; details: Homo sapiens
Procedure, shortened: as §1

[1] = tested on: AML primary patient samples; assay: proliferation of ex vivo-treated primary patient samples; assay type: cell-based; details: Homo sapiens
MV-4-11B AML cells = assay: disseminated AML xenograft efficacy study; assay type: in vivo, CIEA-NOG mice; details: MV-4-11B i.v. engrafted

`CNc1nc(-c2nc3ccc(N4CCN(C)CC4)cc3n2Cc2ccccc2)cn2c(C)nnc12` [BI 894999] gave an EC50 (MOLM-13) of 12.8 ± 3.4 nM, an EC50 (MUTZ-3) of 12.8 ± 11.2 nM and an EC50 (MV-4-11B) of 6.8 ± 4 nM. The EC50 (MV-4-11B; read-out: anti-proliferative EC50) was 10 nM, the EC50 (MV-4-11B GFP) was 2.9 ± 0.9 nM and the EC50 (OCI-AML3) was 2.3 ± 0.5 nM. The EC50 (SKM-1) was 10.2 ± 1.5 nM, the EC50 (THP-1 GFP) was 4.1 ± 2 nM and the EC50 (J.RT3-T3.5) was 11 ± 4 nM. It also gave an EC50 (MOLT-3) of 14.4 ± 6.5 nM, an EC50 (MOLT-4) of 40.7 ± 28.7 nM and an EC50 (MOLP-8) of 5.3 ± 2.8 nM. For the same molecule, the EC50 (HBL-1) was 7.1 ± 5.2 nM, the EC50 (OCI-Ly3) was 8.2 ± 2.3 nM and the EC50 (TMD8) was 9.7 ± 3.7 nM. For the same molecule, the EC50 (OCI-Ly7) was 14.2 ± 6.4 nM, the EC50 (OCI-Ly19) was 13.2 ± 4.3 nM and the EC50 (RC-K8) was 7.8 ± 0.9 nM. It also gave an EC50 (SU-DHL6) of 13.4 ± 1.2 nM, an EC50 (JEKO-1) of 7.9 ± 2.1 nM and an EC50 ([1]; 16/20 AML patient samples) of under 10 nM. The EC50 ([1]; read-out: BI 894999 EC50, AML Patient 1, risk group Intermediate) was 4 nM, the EC50 ([1]; read-out: BI 894999 EC50, AML Patient 2, risk group Intermediate) was under 1 nM and the EC50 ([1]; read-out: BI 894999 EC50, AML Patient 3, risk group Intermediate) was 5 nM. It also gave an EC50 ([1]; read-out: BI 894999 EC50, AML Patient 4, risk group High) of 1080 nM, an EC50 ([1]; read-out: BI 894999 EC50, AML Patient 5, risk group High) of 89 nM and an EC50 ([1]; read-out: BI 894999 EC50, AML Patient 6, risk group Intermediate) of 2 nM. The EC50 ([1]; read-out: BI 894999 EC50, AML Patient 7, risk group Intermediate) was 12 nM, the EC50 ([1]; read-out: BI 894999 EC50, AML Patient 8, risk group High) was 2 nM and the EC50 ([1]; read-out: BI 894999 EC50, AML Patient 9, risk group Intermediate) was 5 nM. For the same molecule, the EC50 ([1]; read-out: BI 894999 EC50, AML Patient 10, risk group High) was under 1 nM, the EC50 ([1]; read-out: BI 894999 EC50, AML Patient 11, risk group High) was 18 nM and the EC50 ([1]; read-out: BI 894999 EC50, AML Patient 12, risk group Intermediate) was 4 nM. It also gave an EC50 ([1]; read-out: BI 894999 EC50, AML Patient 13, risk group Intermediate) of under 1 nM, an EC50 ([1]; read-out: BI 894999 EC50, AML Patient 14) of under 1 nM and an EC50 ([1]; read-out: BI 894999 EC50, AML Patient 15, risk group Intermediate) of 1 nM. For the same molecule, the EC50 ([1]; read-out: BI 894999 EC50, AML Patient 16) was under 1 nM, the EC50 ([1]; read-out: BI 894999 EC50, AML Patient 17, risk group High) was under 1 nM and the EC50 ([1]; read-out: BI 894999 EC50, AML Patient 18, risk group Intermediate) was under 1 nM. It also gave an EC50 ([1]; read-out: BI 894999 EC50, AML Patient 19, risk group Intermediate) of under 1 nM, an EC50 ([1]; read-out: BI 894999 EC50, AML Patient 20, risk group Intermediate) of under 1 nM and a survival prolongation (MV-4-11B AML cells; daily oral 2 mg/kg) of 29.5 days. The “tumor growth inhibition (TGI)” value (MV-4-11B AML cells; daily oral 2 mg/kg) was 96%, the survival prolongation (MV-4-11B AML cells; daily oral 4 mg/kg) was 52 days and the “tumor growth inhibition (TGI)” value (MV-4-11B AML cells; daily oral 4 mg/kg) was 99%.
